The source made the active and inactive calls.
What was measured:
Rattus norvegicus [1] = organism: Rattus norvegicus; experiment: Inhibitory concentration against [3H]- 5-HT uptake in crude rat synaptosomes; format: functional; conditions: Brain
Procedure, shortened: (§1)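 Crude synaptosomes from male Sprague-Dawley rat tissue homogenised in ice-cold isotonic sucrose. Preincubated 5 min at 37 °C under aeration with pargyline (final 100 μM), then chilled. Tritiated transmitter added at 10 nM final and uptake run 5 min at 37 °C. Catecholamine buffer had 0.06 mM ascorbate. Filtered and counted by scintillation. 9–10 concentrations in triplicate, 3–4 experiments, four-parameter logistic fit for IC50 ± SEM.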

Rattus norvegicus [2] = organism: Rattus norvegicus; experiment: Inhibitory concentration against [3H]- NE uptake in crude rat synaptosomes; format: functional; conditions: Brain; procedure, shortened: as §1
Rattus norvegicus [3] = organism: Rattus norvegicus; experiment: Inhibitory concentration against [3H]- DA uptake in crude rat synaptosomes; format: functional; conditions: Brain; procedure, shortened: as §1
Rattus norvegicus [4] = experiment: Number of animals tested to that of number of animals disrupted in (s)-amphetamine trained at 0.125 mg/kg; Number of animals tested=15; format: functional
Procedure, shortened: (§2)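 Drug-discrimination rats were male Sprague-Dawley, 175–200 g, kept at about 80% of free-feeding weight. They were trained against saline on (S)-1c·HCl 1.75 mg/kg, 3·HCl 1.71 mg/kg or (S)-amphetamine sulfate 1 mg/kg. Test drug was given ip in 0.9% saline at 1 mL/kg, 30 min before sessions run under extinction. A session ended at 50 presses on one lever; failing 50 presses within 5 min was scored as disrupted.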

Rattus norvegicus [5] = experiment: Number of animals tested to that of number of animals disrupted in (s)-amphetamine trained at 0.250 mg/kg; Number of animals tested=14; format: functional; conditions: dose 0.25 mg/kg; procedure, shortened: as §2
Rattus norvegicus [6] = experiment: Number of animals tested to that of number of animals disrupted in (s)-amphetamine trained at 0.500 mg/kg; Number of animals tested=15; format: functional; conditions: dose 0.5 mg/kg
Rattus norvegicus [7] = experiment: Number of animals tested to that of number of animals disrupted in (s)-amphetamine trained at 1 mg/kg; Number of animals tested=10; format: functional; procedure, shortened: as §2
Rattus norvegicus [8] = experiment: Number of animals tested to that of number of animals disrupted in 3 trained at 0.125 mg/kg; Number of animals tested=10; format: functional; procedure, shortened: as §2
Rattus norvegicus [9] = experiment: Number of animals tested to that of number of animals disrupted in 3 trained at 0.250 mg/kg; Number of animals tested=11; format: functional; conditions: dose 0.25 mg/kg; procedure, shortened: as §2
Rattus norvegicus [10] = experiment: Number of animals tested to that of number of animals disrupted in 3 trained at 0.500 mg/kg; Number of animals tested=12; format: functional; conditions: dose 0.5 mg/kg; procedure, shortened: as §2
Rattus norvegicus [11] = experiment: Number of animals tested to that of number of animals disrupted in 3 trained at 1 mg/kg; Number of animals tested=10; format: functional; procedure, shortened: as §2
Rattus norvegicus [12] = experiment: Number of animals tested to that of number of animals disrupted in S-1c trained at 1 mg/kg; Number of animals tested=9; format: functional; procedure, shortened: as §2
Rattus norvegicus [13] = experiment: Number of animals tested to that of number of animals disrupted in S-1c trained at 0.125 mg/kg; Number of animals tested=14; format: functional; procedure, shortened: as §2
Rattus norvegicus [14] = experiment: Number of animals tested to that of number of animals disrupted in S-1c trained at 0.250 mg/kg; Number of animals tested=15; format: functional; conditions: dose 0.25 mg/kg; procedure, shortened: as §2
Rattus norvegicus [15] = experiment: Number of animals tested to that of number of animals disrupted in S-1c trained at 0.500 mg/kg; Number of animals tested=15; format: functional; conditions: dose 0.5 mg/kg; procedure, shortened: as §2
Rattus norvegicus [16] = experiment: Tested for drug-discrimination stimulus effect at 0.250 mg/kg in S-1c trained animals; 0.15-0.28; format: functional
Procedure, shortened: (§3)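 Male Sprague-Dawley rats (175–200 g) held at about 80% of free-feeding weight were trained on two levers to tell (S)-1c·HCl 1.75 mg/kg from saline. Test drugs were given in 0.9% saline, ip, 30 min before sessions run under extinction. A session ended at 50 presses on one lever, or was scored disrupted if not done within 5 min. %SDL counts nondisrupted rats. ED50 and 95% CI were derived by Litchfield–Wilcoxon.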

Rattus norvegicus [17] = experiment: Tested for drug-discrimination stimulus effect at 0.250 mg/kg in s)-amphetamine trained animals; NS= No substitution; format: functional, organism-based; design: dose 0.25 mg/kg
Procedure, shortened: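 Food-restricted male Sprague-Dawley rats were trained to tell (S)-amphetamine sulfate 1 mg/kg from saline. Test drug was given ip in 0.9% saline 30 min before extinction sessions, with 50 presses on one lever required within 5 min. No substitution was defined as 59% or less of nondisrupted rats selecting the drug lever, judged on the maximum across doses.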

Rattus norvegicus [18] = experiment: Percentage of nondisrupted animals selecting drug liver in 3 trained at 0.250 mg/kg; format: functional; conditions: dose 0.25 mg/kg
Procedure, shortened: (§4)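 Rats and training are as above: male Sprague-Dawley, food-restricted, with training doses per drug group. Test drug was given ip in saline 30 min before extinction sessions. %SDL is the share of nondisrupted rats reaching 50 presses on the drug lever. A rat not completing 50 presses in 5 min was scored as disrupted.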

Rattus norvegicus [19] = experiment: Percentage of nondisrupted animals selecting drug liver in 3 trained at 0.500 mg/kg; format: functional; conditions: dose 0.5 mg/kg; procedure, shortened: as §4
Rattus norvegicus [20] = experiment: Percentage of nondisrupted animals selecting drug liver in 3 trained at 1 mg/kg; format: functional; procedure, shortened: as §4
Rattus norvegicus [21] = experiment: Percentage of nondisrupted animals selecting drug liver in S-1c trained at 0.125 mg/kg; format: functional; procedure, shortened: as §4
Rattus norvegicus [22] = experiment: Percentage of nondisrupted animals selecting drug liver in S-1c trained at 0.250 mg/kg; format: functional; conditions: dose 0.25 mg/kg
Rattus norvegicus [23] = experiment: Percentage of nondisrupted animals selecting drug liver in S-1c trained at 0.500 mg/kg; format: functional; conditions: dose 0.5 mg/kg; procedure, shortened: as §3
Rattus norvegicus [24] = experiment: Percentage of nondisrupted animals selecting drug liver in S-1c trained at 1 mg/kg; format: functional
Rattus norvegicus [25] = experiment: Percentage of nondisrupted animals selecting drug liver in (S)-amphetamine trained at 0.125 mg/kg; format: functional; procedure, shortened: as §4
Rattus norvegicus [26] = experiment: Percentage of nondisrupted animals selecting drug liver in (S)-amphetamine trained at 0.250 mg/kg; format: functional; conditions: dose 0.25 mg/kg; procedure, shortened: as §4
Rattus norvegicus [27] = experiment: Percentage of nondisrupted animals selecting drug liver in (S)-amphetamine trained at 0.500 mg/kg; format: functional; conditions: dose 0.5 mg/kg; procedure, shortened: as §4
Rattus norvegicus [28] = experiment: Percentage of nondisrupted animals selecting drug liver in (S)-amphetamine trained at 1 mg/kg; format: functional; procedure, shortened: as §4
Rattus norvegicus [29] = experiment: Percentage of nondisrupted animals selecting drug liver in 3 trained at 0.125 mg/kg; format: functional; procedure, shortened: as §4
Rattus norvegicus [30] = experiment: Number of animals tested to that of number of animals disrupted in S-1c trained at 0.215 mg/kg; Number of animals tested=10; format: functional; procedure, shortened: as §2
Rattus norvegicus [31] = experiment: Number of animals tested to that of number of animals disrupted in 3 trained at 0.108 mg/kg; Number of animals tested=8; format: functional; procedure, shortened: as §2
Rattus norvegicus [32] = experiment: Number of animals tested to that of number of animals disrupted in 3 trained at 0.214 mg/kg; Number of animals tested=12; format: functional; procedure, shortened: as §2
Rattus norvegicus [33] = experiment: Number of animals tested to that of number of animals disrupted in 3 trained at 0.429 mg/kg; Number of animals tested=12; format: functional; procedure, shortened: as §2
Rattus norvegicus [34] = experiment: Number of animals tested to that of number of animals disrupted in 3 trained at 0.643 mg/kg; Number of animals tested=12; format: functional; procedure, shortened: as §2
Rattus norvegicus [35] = experiment: Number of animals tested to that of number of animals disrupted in 3 trained at 0.857 mg/kg; Number of animals tested=12; format: functional; procedure, shortened: as §2
Rattus norvegicus [36] = experiment: Number of animals tested to that of number of animals disrupted in S-1c trained at 0.643 mg/kg; Number of animals tested=12; format: functional
Rattus norvegicus [37] = experiment: Number of animals tested to that of number of animals disrupted in S-1c trained at 0.857 mg/kg; Number of animals tested=11; format: functional; procedure, shortened: as §2
Rattus norvegicus [38] = experiment: Number of animals tested to that of number of animals disrupted in 3 trained at 1.286 mg/kg; Number of animals tested=8; format: functional; procedure, shortened: as §2
Rattus norvegicus [39] = experiment: Number of animals tested to that of number of animals disrupted in S-1c trained at 0.429 mg/kg; Number of animals tested=10; format: functional; procedure, shortened: as §2
Rattus norvegicus [40] = experiment: Tested for drug-discrimination stimulus effect at 0.215 mg/kg in S-1c trained animals; 0.23-0.57; format: functional; procedure, shortened: as §3
Rattus norvegicus [41] = experiment: Percentage of nondisrupted animals selecting drug liver in 3 trained at 0.429 mg/kg; SDL; format: functional; procedure, shortened: as §4
Rattus norvegicus [42] = experiment: Percentage of nondisrupted animals selecting drug liver in 3 trained at 0.643 mg/kg; SDL; format: functional; procedure, shortened: as §4
Rattus norvegicus [43] = experiment: Percentage of nondisrupted animals selecting drug liver in 3 trained at 1.286 mg/kg; SDL; format: functional; procedure, shortened: as §4
Rattus norvegicus [44] = experiment: Percentage of nondisrupted animals selecting drug liver in S-1c trained at 0.108 mg/kg; SDL; format: functional; procedure, shortened: as §4
Rattus norvegicus [45] = experiment: Percentage of nondisrupted animals selecting drug liver in S-1c trained at 0.215 mg/kg; SDL; format: functional; procedure, shortened: as §4
Rattus norvegicus [46] = experiment: Percentage of nondisrupted animals selecting drug liver in S-1c trained at 0.429 mg/kg; SDL; format: functional
Rattus norvegicus [47] = experiment: Percentage of nondisrupted animals selecting drug liver in S-1c trained at 0.643 mg/kg; SDL; format: functional
Rattus norvegicus [48] = experiment: Percentage of nondisrupted animals selecting drug liver in S-1c trained at 0.857 mg/kg; SDL; format: functional
Rattus norvegicus [49] = experiment: Percentage of nondisrupted animals selecting drug liver in 3 trained at 0.108 mg/kg; SDL; format: functional; procedure, shortened: as §4
Rattus norvegicus [50] = experiment: Percentage of nondisrupted animals selecting drug liver in 3 trained at 0.214 mg/kg; SDL; format: functional; procedure, shortened: as §4
Rattus norvegicus [51] = experiment: Number of animals tested to that of number of animals disrupted in S-1c trained at 0.108 mg/kg; Number of animals tested=7; format: functional; procedure, shortened: as §2
Rattus norvegicus [52] = experiment: Percentage of nondisrupted animals selecting drug liver in 3 trained at 0.857 mg/kg; SDL; format: functional; procedure, shortened: as §4
Rattus norvegicus [53] = organism: Rattus norvegicus; experiment: Tested for drug-discrimination stimulus effect in 3-trained rats; format: functional

CC(N)Cc1ccc2c(c1)CCCC2 (centres undefined)
IC50 (Rattus norvegicus [1]): 121 nM
IC50 (Rattus norvegicus [2]): 3370 nM
IC50 (Rattus norvegicus [3]): 6440 nM

CC(N)Cc1ccc2c(c1)CCC2 (centres undefined)
Activity (Rattus norvegicus [4]): 2
Activity (Rattus norvegicus [5]): 2
Activity (Rattus norvegicus [6]): 7
Activity (Rattus norvegicus [7]): 6
Activity (Rattus norvegicus [8]): 2
Activity (Rattus norvegicus [9]): 5
Activity (Rattus norvegicus [10]): 6
Activity (Rattus norvegicus [11]): 8
Activity (Rattus norvegicus [12]): 2
Activity (Rattus norvegicus [13]): 3
Activity (Rattus norvegicus [14]): 5
Activity (Rattus norvegicus [15]): 3
ED50 (Rattus norvegicus [16]): 0.2 mg/kg
ED50 (Rattus norvegicus [17]): inactive
IC50 (Rattus norvegicus [1]): 82 nM
IC50 (Rattus norvegicus [2]): 849 nM
SDL (Rattus norvegicus [18]): 17%
SDL (Rattus norvegicus [19]): 83%
SDL (Rattus norvegicus [20]): 100%
SDL (Rattus norvegicus [21]): 9%
SDL (Rattus norvegicus [22]): 70%
SDL (Rattus norvegicus [23]): 100%
SDL (Rattus norvegicus [24]): 100%
SDL (Rattus norvegicus [25]): 0%
SDL (Rattus norvegicus [26]): 0%
SDL (Rattus norvegicus [27]): 0%
SDL (Rattus norvegicus [28]): 0%
SDL (Rattus norvegicus [29]): 13%
IC50 (Rattus norvegicus [3]): 1850 nM

CC(N)Cc1ccc2c(c1)OCC2 (centres undefined)
Activity (Rattus norvegicus [30]): 3
Activity (Rattus norvegicus [31]): 6
Activity (Rattus norvegicus [32]): 6
Activity (Rattus norvegicus [33]): 6
Activity (Rattus norvegicus [34]): 5
Activity (Rattus norvegicus [35]): 2
Activity (Rattus norvegicus [36]): 4
Activity (Rattus norvegicus [37]): 5
Activity (Rattus norvegicus [38]): 6
Activity (Rattus norvegicus [39]): 3
ED50 (Rattus norvegicus [40]): 0.4 mg/kg
IC50 (Rattus norvegicus [1]): 322 nM
IC50 (Rattus norvegicus [2]): 980 nM
SDL (Rattus norvegicus [41]): 83%
SDL (Rattus norvegicus [42]): 100%
SDL (Rattus norvegicus [43]): 100%
SDL (Rattus norvegicus [44]): 0%
SDL (Rattus norvegicus [45]): 14%
SDL (Rattus norvegicus [46]): 57%
SDL (Rattus norvegicus [47]): 88%
SDL (Rattus norvegicus [48]): 100%
SDL (Rattus norvegicus [49]): 0%
SDL (Rattus norvegicus [50]): 17%
IC50 (Rattus norvegicus [3]): 2000 nM
Activity (Rattus norvegicus [51]): 2
SDL (Rattus norvegicus [52]): 90%

COc1cc2c(cc1C)CC(N)C2 (centres undefined)
ED50 (Rattus norvegicus [53]): 0.56 mg/kg

Source: ChEMBL document CHEMBL1126909, “Synthesis and pharmacological examination of benzofuran, indan, and tetralin analogues of 3,4-(methylenedioxy)amphetamine” (J Med Chem, 1993)
